Experimental data from ChEMBL document CHEMBL1125349 (J Med Chem, 1992).
Non-standard residues stand in square brackets, D forms with d. Residues, ends and D or L forms follow the SMILES beside them. Ava = NCCCCC(=O)O

Assays:
Substance-P receptor = Substance-P receptor (Cavia porcellus, UniProt P30547); test: In vitro agonistic activity against tachykinin receptor 1 of guinea pig ileum longitudinal smooth muscle.; assay type: functional, tissue-based
Neuromedin-K receptor = target: T1, Neuromedin-K receptor (Rattus norvegicus, UniProt P16177); test: In vitro agonistic activity against tachykinin receptor 3 of everted rat protal vein.; assay type: functional
T1 sequence (P16177 whole entry): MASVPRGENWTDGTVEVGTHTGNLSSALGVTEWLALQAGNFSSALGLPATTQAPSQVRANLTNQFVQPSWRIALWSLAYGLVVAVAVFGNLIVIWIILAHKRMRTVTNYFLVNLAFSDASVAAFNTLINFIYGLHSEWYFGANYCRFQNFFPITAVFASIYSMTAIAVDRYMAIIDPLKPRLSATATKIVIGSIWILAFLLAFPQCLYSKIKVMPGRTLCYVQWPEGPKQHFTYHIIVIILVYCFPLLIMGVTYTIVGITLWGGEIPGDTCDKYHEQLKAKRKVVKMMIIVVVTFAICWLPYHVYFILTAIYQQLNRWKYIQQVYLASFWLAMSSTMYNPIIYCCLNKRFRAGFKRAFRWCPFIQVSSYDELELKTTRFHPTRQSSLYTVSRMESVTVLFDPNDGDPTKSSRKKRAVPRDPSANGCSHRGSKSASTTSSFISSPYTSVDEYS
Procedure, shortened: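 Everted isolated portal vein segments from male AH/A rats, 3-mL baths at 37 °C, 0.5 g resting tension, modified Krebs-Henseleit medium, isotonic contractions. […] Equipotent molar ratios were calculated and related to the reference agonist's mean EC50.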

Substance-K receptor = target: T2, Substance-K receptor (Rattus norvegicus, UniProt P16610); test: In vitro agonistic activity against tachykinin receptor 2 of rat colon muscularis mucosae.; assay type: functional
T2 sequence (P16610 whole entry): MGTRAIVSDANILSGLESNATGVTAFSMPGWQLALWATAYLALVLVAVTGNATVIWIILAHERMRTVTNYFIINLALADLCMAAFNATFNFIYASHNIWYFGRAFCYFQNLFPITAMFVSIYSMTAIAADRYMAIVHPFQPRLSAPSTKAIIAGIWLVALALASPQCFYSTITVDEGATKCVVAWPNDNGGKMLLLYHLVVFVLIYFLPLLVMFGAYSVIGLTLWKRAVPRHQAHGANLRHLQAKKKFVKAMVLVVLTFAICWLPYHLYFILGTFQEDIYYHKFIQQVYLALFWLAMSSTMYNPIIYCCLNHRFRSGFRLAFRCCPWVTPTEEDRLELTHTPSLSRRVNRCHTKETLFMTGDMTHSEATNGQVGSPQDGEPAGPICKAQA
Procedure, shortened: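 Colon muscularis mucosae from male AH/A rats (250-350 g), 3-mL baths, 0.5 g resting tension, 35 °C, with atropine, mepyramine, methysergide and indomethacin (1 µM each). Isotonic contraction was recorded.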

Chain of Substance-P receptor (P30547 whole entry): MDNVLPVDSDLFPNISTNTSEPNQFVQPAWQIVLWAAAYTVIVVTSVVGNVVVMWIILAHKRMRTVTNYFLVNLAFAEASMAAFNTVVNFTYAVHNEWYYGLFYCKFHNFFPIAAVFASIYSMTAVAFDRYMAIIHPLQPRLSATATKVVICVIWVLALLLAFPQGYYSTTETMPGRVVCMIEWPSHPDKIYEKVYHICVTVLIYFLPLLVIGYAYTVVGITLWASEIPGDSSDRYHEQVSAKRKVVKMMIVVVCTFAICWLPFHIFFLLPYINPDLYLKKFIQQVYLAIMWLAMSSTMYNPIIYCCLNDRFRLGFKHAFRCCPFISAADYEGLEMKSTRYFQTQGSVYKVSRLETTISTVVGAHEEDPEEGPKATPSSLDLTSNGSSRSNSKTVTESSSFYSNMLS

Molecule | EC50 (Substance-P receptor) [µM] | EC50 (Neuromedin-K receptor) [µM] | EC50 (Substance-K receptor) [µM]
CSCC[C@H](NC(=O)[C@H](CC(C)C)N1CC[C@@H](NC(=O)[C@@H](NC(=O)[C@H](Cc2ccccc2)NC(=O)[C@H](CO)NC(=O)[C@H](CC(=O)O)NC(=O)[C@@H](N)CCCCN)C(C)C)C1=O)C(N)=O | 4.24 | 1.18 | 0.0037
CSCC[C@H](NC(=O)[C@H](CC(C)C)N1CC2CCN(C(=O)[C@@H](NC(=O)[C@H](Cc3ccccc3)NC(=O)[C@H](CO)NC(=O)[C@H](CC(=O)O)NC(=O)[C@@H](N)CCCCN)C(C)C)C2C1=O)C(N)=O (stereo not given in full) | 1.13 | 2.72 | 0.059
CSCC[C@H](NC(=O)[C@H](CC(C)C)N1CC[C@]2(CCCN2C(=O)[C@H](Cc2ccccc2)NC(=O)[C@H](Cc2ccccc2)NC(=O)CCCCN)C1=O)C(N)=O | 0.307 |  | 1.39
CSCC[C@H](NC(=O)[C@H](CC(C)C)N1C[C@H]2CCN(C(=O)[C@H](Cc3ccccc3)NC(=O)[C@H](Cc3ccccc3)NC(=O)CCCCN)[C@H]2C1=O)C(N)=O | 0.545 | > 18 | 0.015
CSCC[C@H](NC(=O)[C@H](CC(C)C)N1CCC(NC(=O)[C@@H](NC(=O)[C@H](Cc2ccccc2)NC(=O)[C@H](CO)NC(=O)[C@H](CC(=O)O)NC(=O)[C@H](CCCCN)NC(C)=O)C(C)C)C1=O)C(N)=O (stereo not given in full) | 0.044 |  | 0.0013
CSCC[C@H](NC(=O)[C@H](CC(C)C)N1CCC(NC(=O)[C@H](Cc2ccccc2)NC(=O)[C@H](Cc2ccccc2)NC(=O)CCCCN)C1=O)C(N)=O (stereo not given in full) | 0.086 | 10.6 | 0.062
CSCC[C@H](NC(=O)[C@H](CC(C)C)NC(=O)[C@H]1CCCN1C(=O)[C@H](Cc1ccccc1)NC(=O)[C@H](Cc1ccccc1)NC(=O)CCCCN)C(N)=O | 0.83 | > 30 | 0.092
CSCC[C@H](NC(=O)[C@H](CC(C)C)N1CC2CCN(C(=O)[C@H](Cc3ccccc3)NC(=O)[C@H](Cc3ccccc3)NC(=O)[C@H](CO)NC(=O)[C@H](CC(=O)O)NC(=O)[C@@H](N)CCCCN)C2C1=O)C(N)=O (stereo not given in full) | 1.03 | 2.63 | 0.045
CSCC[C@H](NC(=O)[C@H](CC(C)C)NC(=O)CNC(=O)[C@@H](NC(=O)[C@H](Cc1ccccc1)NC(=O)[C@H](CO)NC(=O)[C@H](CC(=O)O)NC(=O)[C@@H](N)CCCCN)C(C)C)C(N)=O | 0.061 | 0.87 | 0.003
CSCC[C@H](NC(=O)[C@@H](CC(C)C)N1C[C@H]2CCN(C(=O)[C@H](Cc3ccccc3)NC(=O)[C@H](Cc3ccccc3)NC(=O)CCCCN)[C@H]2C1=O)C(N)=O | 5.23 | > 47 | 2.1
CSCC[C@H](NC(=O)[C@H](CC(C)C)N1C[C@@H]2CCN(C(=O)[C@H](Cc3ccccc3)NC(=O)[C@H](Cc3ccccc3)NC(=O)CCCCN)[C@@H]2C1=O)C(N)=O | 37.7 | > 8.21 | 1.19
CSCC[C@H](NC(=O)[C@@H](CC(C)C)N1C[C@@H]2CCN(C(=O)[C@H](Cc3ccccc3)NC(=O)[C@H](Cc3ccccc3)NC(=O)CCCCN)[C@@H]2C1=O)C(N)=O | 3.73 | > 30 | 0.566
CSCC[C@H](NC(=O)[C@H](CC(C)C)NC(=O)[C@@H]1CCCN1C(=O)[C@H](Cc1ccccc1)NC(=O)[C@H](Cc1ccccc1)NC(=O)CCCCN)C(N)=O | 0.0134 | > 10 | 13
CSCC[C@H](NC(=O)[C@H](CC(C)C)NC(=O)CNC(=O)[C@H](Cc1ccccc1)NC(=O)[C@H](Cc1ccccc1)NC(=O)CCCCN)C(N)=O (H-[Ava]FFGLM-NH2) | 0.038 | 11.3 | 1.19
CSCC[C@H](NC(=O)[C@H](CC(C)C)NC(=O)CNC(=O)[C@@H](NC(=O)[C@H](Cc1ccccc1)NC(=O)CCCCN)C(C)C)C(N)=O (H-[Ava]FVGLM-NH2) | 0.086 |  | 0.094
CSCC[C@H](NC(=O)[C@H](CC(C)C)NC(=O)CNC(=O)[C@@H](NC(=O)[C@H](Cc1ccccc1)NC(=O)[C@H](CO)NC(=O)[C@H](CC(=O)O)NC(=O)[C@@H](NC(=O)[C@H](CCCCN)NC(=O)[C@@H](N)Cc1cnc[nH]1)[C@@H](C)O)C(C)C)C(N)=O [NEUROKININ A] | 0.0137 | 0.563 | 
CSCC[C@H](NC(=O)[C@H](CC(C)C)NC(=O)CNC(=O)[C@@H](NC(=O)[C@H](Cc1ccccc1)NC(=O)[C@H](Cc1ccccc1)NC(=O)[C@H](CC(=O)O)NC(=O)[C@H](Cc1c[nH]cn1)NC(=O)[C@H](CCSC)NC(=O)[C@@H](N)CC(=O)O)C(C)C)C(N)=O [NEUROKININ B] | 0.068 | 0.0063 | 
CSCC[C@H](NC(=O)[C@H](CC(C)C)NC(=O)CNC(=O)[C@H](Cc1ccccc1)NC(=O)[C@H](Cc1ccccc1)NC(=O)[C@H](CCC(N)=O)NC(=O)[C@H](CCC(N)=O)NC(=O)[C@@H]1CCCN1C(=O)[C@H](CCCCN)NC(=O)[C@@H]1CCCN1C(=O)[C@@H](N)CCCN=C(N)N)C(N)=O [SUBSTANCE P] |  | 7.5 | 
H-KDSFFGLM-NH2 | 0.045 | 0.857 | 0.033
